Test results from ChEMBL document CHEMBL1142321, “Selection of a respiratory syncytial virus fusion inhibitor clinical candidate. 2. Discovery of a morpholinopropylaminobenzimidazole derivative (TMC353121)” (J Med Chem, 2008).
Values after ≈ are worked out from the molar mass of the structure shown.

Tests used:
[1] = Cytotoxicity against human HeLaM cells by MTT assay; format: functional, M-HeLa
[2] = Half life in Sprague-Dawley rat lung; format: ADME, organism-based
[3] = test system: Respiratory syncytial virus; test: Inhibition of RSV by MTT assay; format: functional, organism-based; conditions: human respiratory syncytial virus
Procedure, shortened: (§1)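 HeLaM epithelial-like cells infected with RSV with or without a range of compound concentrations; viability read by MTT after 1 week incubation. OD measured spectrophotometrically and pEC50 derived. Virus, cell and cytotoxicity controls on every plate, reference compounds in every test; runs failing control criteria rejected.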

[4] = Absolute bioavailability in Sprague-Dawley rat plasma at 10 mg/kg, po; format: ADME, organism-based
[5] = test system: Respiratory syncytial virus; test: Antiviral activity against RSV R6LO replication in HeLa cells; format: functional, organism-based; conditions: for EC50: human respiratory syncytial virus, HeLa; procedure, shortened: as §1
[6] = test system: Respiratory syncytial virus; test: Antiviral activity in RSV infected cotton rat model assessed as log reduction of viral titer at 40 mg/kg, po 2 hrs prior to viral challenge; format: functional
Procedure, shortened: (§2)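 Cotton rats dosed once orally by gavage 2 h before RSV challenge. BALF obtained by lung lavage with physiological water 4 days after challenge, virus titred by plaque assay. Log reduction expressed versus untreated control animals.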

[7] = test system: Respiratory syncytial virus; test: Antiviral activity against RSV LO replication in HeLa cells; format: functional, organism-based; procedure, shortened: as §1
[8] = test system: Respiratory syncytial virus; test: Antiviral activity against RSV CI42 replication in HeLa cells; format: functional, organism-based; conditions: for EC50: human respiratory syncytial virus, HeLa; procedure, shortened: as §1
[9] = test system: Respiratory syncytial virus; test: Antiviral activity in RSV infected cotton rat model assessed as log reduction of viral titer at 10 mg/kg, iv 5 mins prior to viral challenge; format: functional
Procedure, shortened: (§3)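 Cotton rats received a single iv dose at set times before (minus) or after (plus) RSV challenge. Day 4 after challenge, lungs flushed with physiological water and BALF virus titre measured by plaque titration. Log reduction calculated against untreated controls.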

[10] = Plasma clearance in Sprague-Dawley rat at 2 mg/kg, iv; format: ADME, organism-based; parameters: dose 2 mg/kg, route intravenous
[11] = test system: Respiratory syncytial virus; test: Antiviral activity in RSV infected cotton rat model assessed as log reduction of viral titer at 10 mg/kg, iv after 3 hrs of viral challenge; format: functional; procedure, shortened: as §3
[12] = test system: Respiratory syncytial virus; test: Antiviral activity in RSV infected cotton rat model assessed as log reduction of viral titer at 10 mg/kg, iv after 24 hrs of viral challenge; format: functional; procedure, shortened: as §3
[13] = Volume of distribution in Sprague-Dawley rat plasma at 2 mg/kg, iv; format: ADME, organism-based; parameters: dose 2 mg/kg, route intravenous
[14] = test system: Respiratory syncytial virus; test: Antiviral activity in RSV infected cotton rat model assessed as log reduction of viral titer at 10 mg/kg, iv 48 hrs prior to viral challenge; format: functional; procedure, shortened: as §3
[15] = test system: Respiratory syncytial virus; test: Antiviral activity in RSV infected cotton rat model assessed as log reduction of viral titer at 10 mg/kg, iv 24 hrs prior to viral challenge; format: functional; procedure, shortened: as §3
[16] = test system: Respiratory syncytial virus; test: Antiviral activity in RSV infected cotton rat model assessed as log reduction of viral titer at 2 mg/kg, iv 5 mins prior to viral challenge; format: functional; procedure, shortened: as §3
[17] = test system: Respiratory syncytial virus; test: Antiviral activity in RSV infected cotton rat model assessed as log reduction of viral titer at 10 mg/kg, iv 4 hrs prior to viral challenge; format: functional; procedure, shortened: as §3
[18] = test system: Respiratory syncytial virus; test: Antiviral activity against RSV Cl11 replication in HeLa cells; format: functional, organism-based; conditions: for EC50: human respiratory syncytial virus, HeLa; procedure, shortened: as §1
[19] = test system: Respiratory syncytial virus; test: Antiviral activity in RSV infected cotton rat model assessed as log reduction of viral titer at 20 mg/mL by aerosol administration 1 hr prior to viral challenge; format: functional
Procedure, shortened: (§4)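 Single aerosol from an ultrasonic nebulizer for 1 h, given 1 h before RSV challenge; dose stated as drug concentration in the nebulizer reservoir. BALF collected by lung flushing with physiological water 4 days after challenge. Virus titre measured by plaque titration; log reduction calculated against untreated control animals.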

[20] = test system: Respiratory syncytial virus; test: Antiviral activity in RSV infected cotton rat model assessed as log reduction of viral titer at 0.25 mg/mL by aerosol administration 1 hr prior to viral challenge; format: functional; procedure, shortened: as §4
[21] = test system: Respiratory syncytial virus; test: Antiviral activity in RSV infected cotton rat model assessed as log reduction of viral titer at 10 mg/kg, iv 1 hrs prior to viral challenge; format: functional; procedure, shortened: as §3
[22] = Cmax in Sprague-Dawley rat plasma at 10 mg/kg, po; format: ADME, organism-based; parameters: dose 10 mg/kg, route oral
[23] = Half life in Sprague-Dawley rat plasma at 2 mg/kg, iv; format: ADME, organism-based; parameters: dose 2 mg/kg, route intravenous
[24] = test system: Respiratory syncytial virus; test: Antiviral activity in RSV infected cotton rat model assessed as log reduction of viral titer at 5 mg/mL by aerosol administration 1 hr prior to viral challenge; format: functional; procedure, shortened: as §4
[25] = test system: Respiratory syncytial virus; test: Antiviral activity in RSV infected cotton rat model assessed as log reduction of viral titer at 10 mg/kg, iv 72 hrs prior to viral challenge; format: functional; procedure, shortened: as §3
[26] = test system: Respiratory syncytial virus; test: Antiviral activity against RSV R2LO replication in HeLa cells; format: functional, organism-based; conditions: for EC50: human respiratory syncytial virus, HeLa; procedure, shortened: as §1
[27] = test system: Respiratory syncytial virus; test: Antiviral activity in RSV infected cotton rat model assessed as log reduction of viral titer at 10 mg/kg, iv 96 hrs prior to viral challenge; format: functional; procedure, shortened: as §3
[28] = test system: Respiratory syncytial virus; test: Antiviral activity against RSV CI41 replication in HeLa cells; format: functional, organism-based; conditions: for EC50: human respiratory syncytial virus, HeLa; procedure, shortened: as §1
[29] = test system: Respiratory syncytial virus; test: Antiviral activity against RSV R1LO replication in HeLa cells; format: functional, organism-based; conditions: for EC50: human respiratory syncytial virus, HeLa; procedure, shortened: as §1
[30] = test system: Respiratory syncytial virus; test: Antiviral activity in RSV infected cotton rat model assessed as log reduction of viral titer at 1.25 mg/mL by aerosol administration 1 hr prior to viral challenge; format: functional; procedure, shortened: as §4
[31] = AUC (0 to infinity) in Sprague-Dawley rat plasma at 10 mg/kg, po; format: ADME, organism-based; parameters: time infinity, dose 10 mg/kg, route oral
[32] = test system: Respiratory syncytial virus; test: Antiviral activity in RSV infected cotton rat model assessed as log reduction of viral titer at 10 mg/kg, po 2 hrs prior to viral challenge; format: functional; procedure, shortened: as §2
[33] = AUC (0 to infinity) in Sprague-Dawley rat plasma at 2 mg/kg, iv; format: ADME, organism-based; parameters: time infinity, dose 2 mg/kg, route intravenous
[34] = test system: Respiratory syncytial virus; test: Antiviral activity against RSV CI57 replication in HeLa cells; format: functional, organism-based; conditions: for EC50: human respiratory syncytial virus, HeLa; procedure, shortened: as §1

Cc1ccc(O)c(Cn2c(NCCCN3CCOCC3)nc3ccc(CNc4ccccc4CCO)cc32)n1
pCC50 [1]: 4.7 | half-life [2]: 20.1 h | EC50 [3]: 0.794 nM

Cc1cc(C)cc(NCc2ccc3nc(NC4CCN(CCO)CC4)n(Cc4nc(C)ccc4O)c3c2)c1
pCC50 [1]: 4.5 | half-life [2]: 84.9 h | EC50 [3]: 1.58 nM

Cc1cccc(CCc2ccc3nc(NC4CCN(C)CC4)n(Cc4nc(C)ccc4O)c3c2)c1
pCC50 [1]: 5.9 | EC50 [3]: 20 nM

Cc1cc(C)cc(N(CCCC(N)=O)Cc2ccc3nc(NCCCN4CCOCC4)n(Cc4nc(C)ccc4O)c3c2)c1
pCC50 [1]: 4.7 | half-life [2]: 10.4 h | EC50 [3]: 0.251 nM

Cc1ccc(CCCO)c(NCc2ccc3nc(NCCCN4CCOCC4)n(Cc4nc(C)ccc4O)c3c2)c1
bioavailability [4]: 14% | pEC90 [5]: <6.7 | EC50 ([5]; read-out: EC50): 0.04 ng/mL | EC50 ([5]; read-out: Log EC50 (converted)): 0.0794 nM | Activity [6]: 0.8 | pEC90 [7]: 9.6 | EC50 ([7]; human respiratory syncytial virus, HeLa): 0.07 ng/mL (≈ 0.000125 µM) | pEC90 [8]: 10.1 | EC50 ([8]; read-out: EC50): 0.02 ng/mL | EC50 ([8]; read-out: Log EC50 (converted)): 0.0316 nM | Activity [9]: 1.2 | clearance [10]: 90 mL/min/kg | Activity [11]: 0.5 | Activity [12]: 0.2 | Vd [13]: 79.3 L/kg | Activity [14]: 0.3 | Activity [15]: 0.5 | Activity [16]: 0.4 | Activity [17]: 0.9 | pEC90 [18]: 10 | EC50 ([18]; read-out: EC50): 0.03 ng/mL | EC50 ([18]; read-out: Log EC50 (converted)): 0.0501 nM | pCC50 [1]: 5.1 | CC50 ([1]; Homo sapiens, M-HeLa): 4440 ng/mL (≈ 7.94 µM) | Activity [19]: 1.6 | Activity [20]: 0.6 | Activity [21]: 0.9 | Cmax [22]: 47.3 ng/mL | half-life [23]: 10.3 h | Activity [24]: 1.5 | half-life [2]: 25.1 h | Activity [25]: 0.4 | pEC90 [26]: <4 | EC50 ([26]; read-out: EC50): 280 ng/mL | EC50 ([26]; read-out: Log EC50 (converted)): 501 nM | Activity [27]: 0.2 | pEC90 [28]: 10.1 | EC50 ([28]; read-out: EC50): 0.02 ng/mL | EC50 ([28]; read-out: Log EC50 (converted)): 0.0316 nM | pEC90 [29]: 7.5 | EC50 ([29]; read-out: EC50): 7.03 ng/mL | EC50 ([29]; read-out: Log EC50 (converted)): 12.6 nM | Activity [30]: 1 | AUC(0-inf) [31]: 246 ng·h/mL | Activity [32]: 0.4 | AUC(0-inf) [33]: 354 ng·h/mL | pEC90 [34]: 9.8 | EC50 ([34]; read-out: EC50): 0.04 ng/mL | EC50 ([34]; read-out: Log EC50 (converted)): 0.0794 nM

Cc1ccc(O)c(Cn2c(NC3CCN(C)CC3)nc3ccc(CN(C)c4ccccc4)cc32)n1
pCC50 [1]: 5.2 | EC50 [3]: 39.8 nM

Cc1cc(C)cc(NCc2ccc3nc(NCCc4ccccc4)n(Cc4nc(C)ccc4O)c3c2)c1
pCC50 [1]: 4.4 | EC50 [3]: > 100000 nM

Cc1cccc(/C=C/c2ccc3nc(NC4CCN(CCN)CC4)n(Cc4nc(C)ccc4O)c3c2)c1
pCC50 [1]: 5.1 | EC50 [3]: 3.16 nM

Cc1cc(C)cc(NCc2ccc3nc(NCCCN4CCN(C)CC4)n(Cc4nc(C)ccc4O)c3c2)c1
pCC50 [1]: 5 | EC50 [3]: 3.98 nM

Cc1cccc(NCc2ccc3nc(NCCCN4CCOCC4)n(Cc4nc(C)ccc4O)c3c2)c1
pCC50 [1]: 4.9 | EC50 [3]: 2.51 nM

Cc1cccc(CNc2ccc3nc(NC4CCN(C)CC4)n(Cc4nc(C)ccc4O)c3c2)c1
pCC50 [1]: 4.8 | EC50 [3]: 15.8 nM

Cc1ccc(O)c(Cn2c(NC3CCN(C)CC3)nc3ccc(C(O)c4ccccc4)cc32)n1 (stereo not drawn)
pCC50 [1]: <4 | EC50 [3]: 158 nM

Cc1cccc(SCc2ccc3nc(NC4CCN(C)CC4)n(Cc4nc(C)ccc4O)c3c2)c1
pCC50 [1]: 4.4 | EC50 [3]: 251 nM

Cc1cc(C)cc(NCc2ccc3nc(NCCCN4CCOCC4)n(Cc4nc(C)ccc4O)c3c2)c1
pCC50 [1]: 5 | half-life [2]: 13.7 h | EC50 [3]: 1 nM

Cc1ccc(O)c(Cn2c(NC3CCN(C)CC3)nc3ccc(CN(CCO)c4ccccc4)cc32)n1
pCC50 [1]: <4 | EC50 [3]: 3.16 nM

Cc1ccc(O)c(Cn2c(NC3CCN(CCN)CC3)nc3c(C)cccc32)n1 [JNJ 2408068]
pCC50 [1]: <4 | EC50 [3]: 0.251 nM
